Assay: Toxicity liver stage against HepG2, at 10uM
Format: cell-based
Parameters: test concentration 10 uM, cell line HepG2-A16-CD81EGFP
Settings: human, HepG2-A16-CD81EGFP cells; read-out: INHIBITION
In short: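 Uninfected HepG2-A16-CD81EGFP cells, 3 × 10^3 per well, 1536-well, plated on prespotted compound at 10 μM final, parasite-free screening media added to match infected plates; puromycin 10 μM positive, DMSO 0.5% negative; run in parallel with 48 h PbLuc assay at 37 °C, 5% CO2; viability by CellTiter-Glo luminescence, normalized to controls.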

| Compound | cytotoxicity at 10 µM [%] |
| --- | --- |
| O=S(=O)(NCc1cn2ccccc2n1)N1CCOCC1 | 2.69 |
| CC(C)(C)c1coc([C@@H]2COCCN2Cc2ccccn2)n1 | -4.04 |
| COc1ccc(CNC[C@H]2COCc3nc4cc(F)ccc4n32)cc1 | 1.52 |
| CCc1c(C)sc2c1c(N)nc(=O)n2CCN1CCOCC1 | 1.17 |
| COCCn1ccc(=O)c(OCC(=O)Nc2ccc(OC)c(Cl)c2)c1C | 5.36 |
| CC1=Nc2c(c(=O)[nH]n2C(C)C)C(c2ccc3c(c2)n(C)c(=O)n3C)S1 (stereo unspecified) | 3.75 |
| O=c1n(Cc2cccc(C(F)(F)F)c2)nc2ncccn12 | -8.64 |
| Cn1nnc2c(N3CC(C(=O)NCc4cccs4)C3)ncnc21 | 4.29 |
| C1CN(c2nc3c(c(NC4CC4)n2)CN(CC2CCOC2)CC3)CCO1 (stereo unspecified) | -2.22 |
| CC(=O)N1CCC2(CC1)C(=O)N(c1cccnc1)c1ccc(F)cc12 | 10.6 |
| O=C1[C@@H]2CCN(CC3CCOCC3)C[C@@H]2OCCN1c1ccccc1 | -5.21 |
| CC(C)C(=O)N1CC[C@@H]2CN(Cc3ccncc3)S(=O)(=O)[C@@H]2CC1 | 5.38 |
| COCCO[C@H]1CCN(c2cc(OC)ncn2)[C@H]1Cc1ccncc1 | -146 |
| CCOC(=O)C1CN(S(=O)(=O)CC)Cc2ncn(CC)c21 (stereo unspecified) | 6.83 |
| CN1CCN(C(=O)c2n[nH]c3c2CCN(Cc2nccs2)C3)CC1 | -143 |
| Cc1nccc([C@@H]2C[C@@H]3CCN(S(=O)(=O)C4CC4)C[C@H]3O2)n1 | -5.9 |
| COC(=O)CCC(=O)N1CCC2(CN(Cc3cccc(F)c3)C2)C1 | 4.6 |
| O=C1NCC[C@]12CN(Cc1ccoc1)C[C@H]2c1ccccc1 | 4.55 |
| Cc1c(Br)c(C(=O)NC(C)c2ccccc2)nn1C (stereo unspecified) | -4.34 |
| Cc1nn(C)c2c(NCCn3cccn3)ncnc12 | -1.26 |
| CCn1nc(C)c2nc(C(C)C)nc(N3CCOCC3)c21 | 2.88 |
| N#Cc1ccc(C2CC(=O)Nc3c(C(=O)O)nsc32)cc1 (stereo unspecified) | 3.02 |
| O=C1Nc2ccccc2CC12CCCN2Cc1ccc(F)cc1 (stereo unspecified) | 10.5 |

| Compound | cytotoxicity at 10 µM [%] |
| --- | --- |
| CC(C)(C)c1nc(CN(CCO)Cc2cc(Br)ccc2F)no1 | 8.52 |
| CS(=O)(=O)Cc1ccc(OCc2ccc(F)cc2)cc1 | 22.9 |
| CCCn1cc(C(=O)NCCS(N)(=O)=O)c2ccccc21 | 5.15 |
| Cc1cc(C)cc(C(=O)NCCS(=O)(=O)N2CCSCC2)c1 | -12.5 |
| Cc1nn(C)c(C)c1C(C)NCc1ccc(OC(C)C)cc1 (stereo unspecified) | 15.3 |
| CC(CNC(=O)c1cc(N2CCNC2=O)ccc1F)c1ccccc1 (stereo unspecified) | -2.1 |
| NC(=O)c1cnc(NC2CCN(C(=O)C3CC3)CC2)c(Cl)c1 | -14.2 |
| COC(=O)c1ccc(Cn2nc(C)cc2C)c(F)c1 | 4.11 |
| Cc1nsc(N2CCCN(C(=O)NCc3cccnc3)CC2)n1 | -0.555 |
| OCCOc1ccc(NCc2cccc3cccnc23)cn1 | -3.24 |
| N#Cc1ccc(SCCOCCO)c(F)c1 | 0.513 |
| CC(C)N(Cc1ccccc1)Cc1nnsc1Cl | -9.44 |
| CC(C)C(=O)NC1CCN(c2cccc(OC(F)(F)F)c2)C1=O (stereo unspecified) | -4.13 |
| CCN1CCN(c2ccc(F)cc2C(C)NCc2nc(C)no2)CC1 (stereo unspecified) | -17.9 |
| CC(NC(=O)N(C)Cc1ccc2c(c1)OCO2)c1nncn1C (stereo unspecified) | -1.31 |
| CCn1cc(C(=O)Nc2ccc(C)cc2C(=O)OC)cn1 | 5.47 |
| O=C(c1ccncc1)N1CCn2c(nnc2-c2ccccc2)C1 | 4.45 |
| CN(C(=O)c1ccc(C#N)cc1)C1CCN(c2ccccn2)CC1 | -7.56 |
| CC(C)c1nnc(NC(=O)c2cccc(OCC(F)(F)F)n2)[nH]1 | -1.26 |
| CN(Cc1nnnn1C1CC1)c1cccc2ccccc12 | 8.38 |
| CC1(C)Oc2ccc(NC(=O)c3ccc(=O)[nH]n3)cc2O1 | 10.1 |
| CC(O)CN1CCC(CN(C)C(=O)NC2CC2)CC1 (stereo unspecified) | 5.55 |
| Cc1ncc(CNc2cnccc2CO)s1 | -24.7 |

| Compound | cytotoxicity at 10 µM [%] |
| --- | --- |
| CCc1noc(CN(CCS(C)(=O)=O)C(C)(C)C)n1 | -0.718 |
| CS(=O)(=O)c1nccn1CCOc1ccc(F)cc1Cl | 13.1 |
| C[S+]([O-])CCCNCc1cc(F)ccc1Br (stereo unspecified) | 0.732 |
| Cc1cc(C(=O)NCC(=O)NC(c2ncccc2C)C(C)C)c(C)o1 (stereo unspecified) | -9.6 |
| Cn1cnc(S(=O)(=O)N2CCSC3(CCCCC3)C2)c1 | -5.95 |
| Cc1nc(C(=O)Nc2cc(N3CCNC3=O)ccc2Cl)cs1 | -1.33 |
| O=C(c1cccnc1-n1cncn1)N1CCc2ccccc2C1 | -13.9 |
| Cc1nsc(N2CCCN(c3nc(C4CC4)ns3)CC2)n1 | -11.5 |
| CC[C@H](C)[C@H](N)C(=O)Nc1nc(-c2cnc(N(C)CCO)nc2)cs1 | -9.27 |
| CCCn1ncc(C(=O)N2CCN(C3CCCC3)CC2)c1C | -151 |
| CC(=O)N1CCCC(C(=O)NCCc2nc(Cc3ccccc3)no2)C1 (stereo unspecified) | 3.81 |
| CCn1c(N)nc2cc(C(=O)N3CCN(c4nccs4)CC3)cnc21 | -17.2 |
| CC1=CC[C@@H]2CN(C(=O)c3ccc(-c4cc[nH]n4)cc3)C[C@@H]2C1 | 5.15 |
| CCCN1CCC(CC(=O)NCCc2nc(C)cc(C)n2)CC1 | -13.7 |
| CN(Cc1noc2c1CCCC2)C(=O)Nc1cccc(S(N)(=O)=O)c1 | -4.32 |
| Cc1ccoc1C(=O)N1CCC(n2cc(CO)nn2)CC1 | -1.52 |
| CN1CC(C(=O)N(C)Cc2cc(-c3cccnc3)no2)NC1=O (stereo unspecified) | -3.08 |
| CC(CO)Nc1ccc(-c2nc(Cc3ccc(F)cc3)no2)cn1 (stereo unspecified) | -11.9 |
| CNc1nc2c(c(C(=O)N3CCCC3)n1)CN(C(=O)c1cccs1)CC2 | -112 |
| CCC1(CO)CCCN(C(=O)c2cc(COc3ccccc3F)[nH]n2)C1 (stereo unspecified) | 20.8 |
| CC1CCCN(Cc2cccc(C(=O)Nc3nccs3)c2)C1 (stereo unspecified) | -5.68 |
| CCc1nc(Cn2nc(C3CCNCC3)n(-c3ccccc3)c2=O)cs1 | -1.22 |
| Cc1nc(N(C)C)nc(NCCc2c[nH]cn2)c1C | 3.12 |

| Compound | cytotoxicity at 10 µM [%] |
| --- | --- |
| O=C(NC1CC(=O)N(C2Cc3ccccc3C2)C1)c1csnn1 (stereo unspecified) | 2.96 |
| COCc1ccc(C(=O)N2CCN(CC3CC3)[C@@H]3CS(=O)(=O)C[C@@H]32)o1 | -15.5 |
| CC(C(=O)O)N1CC2(CCC1=O)CCN(CCSc1ccccc1)CC2 (stereo unspecified) | 2.57 |
| O=C(CN1CCN(c2ncccn2)[C@@H]2CS(=O)(=O)C[C@@H]21)N1CCCCC1 | -6.82 |
| COc1cccc(NC(=O)c2cc3c([nH]c2=O)CCCC3=O)c1 | -3.35 |
| CCCn1ncc(C(=O)N2CCCC(OCc3ccccn3)C2)c1C (stereo unspecified) | -0.2 |
| CC(=O)c1cc(CC(=O)NCc2ccc(F)cc2)cs1 | -18.7 |
| Cc1nccn1CCC1CCCCN1Cc1ccc(N(C)C)nc1 (stereo unspecified) | 21.3 |
| Cc1[nH]c(=O)[nH]c(=O)c1CN1CCCC(CCc2ccccc2)C1 (stereo unspecified) | -11.4 |
| CC(C)(C)c1nc(CN2CCCC2Cn2cncn2)no1 (stereo unspecified) | 1.93 |
| Cc1nn(C)c(C)c1C1CCCN1C(=O)CCc1ccco1 (stereo unspecified) | -21.5 |
| Cc1nc2ccnn2c(C)c1CCC(=O)N1CCN2CCCCC2C1 (stereo unspecified) | -8.82 |
| CC(C)(C)c1ncc(C(=O)NCCNc2ncccn2)s1 | -1.62 |
| Cc1nn(C)c(Cl)c1C1CCCN1C(=O)c1cccc(C#N)c1 (stereo unspecified) | -22 |
| Cc1nc2n(n1)CC(NCc1cnn(-c3ccccc3)n1)CC2 (stereo unspecified) | -3.69 |
| CC(CO)NC(=O)Nc1ccc(S(C)(=O)=O)nc1 (stereo unspecified) | -10.2 |
| CC(=O)NCC1CCN(C(=O)CCOc2ccc(C(C)C)cc2)CC1 | -11.6 |
| Cn1cc(C2CCCN2Cc2csc(-c3ccccc3)n2)cn1 (stereo unspecified) | -2.48 |
| CN1CCOC(CNCc2ccc(OCc3ccccn3)cc2)C1 (stereo unspecified) | -13.4 |
| CC(C)c1nc(CN2CCOC(Cn3cccn3)C2)no1 (stereo unspecified) | -9.43 |
| Cc1cccc(N2CCN(C(=O)NC(C)c3nncn3C)CC2)c1 (stereo unspecified) | -6.13 |
| COCCOc1ncccc1C(=O)N1CCCCC1c1nccs1 (stereo unspecified) | -11.5 |
| COc1ccc(F)cc1C(=O)N1CCCC(CNS(C)(=O)=O)C1 (stereo unspecified) | -20 |

| Compound | cytotoxicity at 10 µM [%] |
| --- | --- |
| O=C(NCCn1ccnc1)N1CCN(Cc2ccco2)CC1 | 3.94 |
| OC1(CN2CCOC(Cn3cccn3)C2)CCCCC1 (stereo unspecified) | -6.11 |
| Cc1cnn(CC2CCCN2C(=O)c2cc(C)nc3[nH]nc(C)c23)c1 (stereo unspecified) | -12.4 |
| COc1ccc(CN2CCCCC2Cn2nc(C)nc2C)cc1F (stereo unspecified) | -15 |
| c1ccc(-n2cc(CN3CCCC(Cn4cncn4)C3)nn2)cc1 (stereo unspecified) | 1.52 |
| Cc1cccc(C)c1NC(=O)CCNC(=O)c1ccoc1 | 3.03 |
| CCc1[nH]ncc1C(=O)N1CCCN(Cc2cnn(C)c2)CC1 | 1.71 |
| CCO[C@@H]1C[C@H]2CN(Cc3ccc(C)o3)CCN2C1 | -149 |
| Cc1ccc(CN2C[C@@H](N(C)C)[C@H]3OCCC[C@H]32)o1 | -136 |
| Cn1ccnc1CN1CCC(F)(F)C2(CCN(c3cnccn3)C2)C1 (stereo unspecified) | 16.4 |
| COC1COC2(CCN(Cc3ccc4c(c3)OCO4)CC2)C1 (stereo unspecified) | 0.729 |
| O=C(Nc1cnccn1)[C@@H]1C[C@H]2OCC[C@H]2N(Cc2ccsc2)C1 | -2.31 |
| Cc1cnc(N2CCC3(CCCCN3C)C2)nc1 (stereo unspecified) | 3.29 |
| Cc1ncsc1CN1C[C@H](OCC(C)C)[C@H]2OCCC[C@H]21 | -140 |
| c1cnc(NCc2cncc3c2CCN(Cc2cccs2)C3)nc1 | 7.33 |
| Cc1ccc(N2CCCC3(COCCN(c4ncccn4)C3)C2)nn1 (stereo unspecified) | -131 |
| CC(C)NC(=O)c1ccc2nnc(C3CN(C)CCN3C)n2c1 (stereo unspecified) | -139 |
| c1ccc(CN2Cc3nccn3CC(Cn3cncn3)C2)nc1 (stereo unspecified) | -141 |
| O=C1CCCC2=Nc3nonc3NC(c3ccc(F)cc3F)C12 (stereo unspecified) | 2.43 |

Source: ChEMBL document CHEMBL4513216, “Probing the Open Global Health Chemical Diversity Library for Multistage-Active Starting Points for Next-Generation Antimalarials” (ACS Infect Dis, 2020)
